Laboratory results reported in PMC11661184 (bioRxiv, 2024).
No end group written: not given here.

System: CaM (Calmodulin-agarose)
Experiment: CaM-agarose pulldown of TRPA1 constructs
Assay type: binding
Conditions: for CaM binding of MBP-tagged C-terminal peptides: expressed in HEK293T; for CaM binding of truncated hTRPA1 constructs: CaM-agarose pulldown, HEK293T lysate, immunoblot
How it was run: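 HEK293T cells were transfected with tagged TRPA1 constructs and lysed after 16-24 h in Tris pH 8.0 buffer containing 5 mM DDM and 500 µM EGTA. Free Ca²⁺ was set with CaCl₂, calculated from EGTA constants. 100 µg lysate was incubated with CaM-agarose for 1 h at 4 °C, washed, then eluted with 5 mM EGTA. Detection was by anti-FLAG or anti-MBP immunoblot, with tubulin input control. Enrichment is relative to the maximum within each replicate.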

CaM binding of truncated hTRPA1 constructs	other results	Molecule
–	CaM binding of TRPA1 species orthologues (MBP-tagged constructs, absence or presence of Ca2+, four independent experiments): bound CaM in a Ca^2+-dependent manner	WT mouse: WT mouse TRPA1, MBP-tagged
–	CaM binding of MBP-tagged C-terminal peptides (absence or presence of Ca2+): bound CaM in a Ca^2+-dependent manner	hTRPA1^1099–1119: MBP-tagged smaller fragment of hTRPA1 C-terminus (RNSRWNTVLRAVKAKTHHLEP; also: MBP-tagged)
–	CaM binding of MBP-tagged C-terminal peptides (absence or presence of Ca2+): bound CaM in a Ca^2+-dependent manner	hTRPA1^1079–1119: MBP-tagged full hTRPA1 unresolved C-terminus (EDDDSHCSFQDRFKKEQMEQRNSRWNTVLRAVKAKTHHLEP; also: MBP-tagged)
failed to bind CaM in vitro	–	hTRPA1^S488-T1078: minimal hTRPA1 construct previously used for structural determination, retains the CaMBD (protein) SPLHFAASYGRINTCQRLLQDISDTRLLNEGDLHGMTPLHLAAKNGHDKVVQLLLKKGALFLSDHNGWTALHHASMGGYTQTMKVILDTNLKCTDRLDEDGNTALHFAAREGHAKAVALLLSHNADIVLNKQQASFLHLALHNKRKEVVLTIIRSKRWDECLKIFSHNSPGNKCPITEMIEYLPECMKVLLDFCMLHSTEDKSCRDYYIEYNFKYLQCPLEFTKKTPTQDVIYEPLTALNAMVQNNRIELLNHPVCKEYLLMKWLAYGFRAHMMNLGSYCLGLIPMTILVVNIKPGMAFNSTGIINETSDHSEILDTTNSYLIKTCMILVFLSSIFGYCKEAGQIFQQKRNYFMDISNVLEWIIYTTGIIFVLPLFVEIPAHLQWQCGAIAVYFYWMNFLLYLQRFENCGIFIVMLEVILKTLLRSTVVFIFLLLAFGLSFYILLNLQDPFSSPLLSIIQTFSMMLGDINYRESFLEPYLRNELAHPVLSFAQLVSFTIFVPIVLMNLLIGLAVGDIAEVQKHASLKRIAMQVELHTSLEKKLPLWFLRKVDQKSTIVYPNKPRSGGMLFHIFCFLFCTGEIRQEIPNADKSLEMEILKQKYRLKDLTFLLEKQHELIKLIIQKMEIISET
failed to bind CaM	–	hTRPA1^M62-T1078: hTRPA1 construct containing full ARD but lacking the structurally unresolved N- and C-termini (protein) MDTFFLHYAAAEGQIELMEKITRDSSLEVLHEMDDYGNTPLHCAVEKNQIESVKFLLSRGANPNLRNFNMMAPLHIAVQGMNNEVMKVLLEHRTIDVNLEGENGNTAVIIACTTNNSEALQILLKKGAKPCKSNKWGCFPIHQAAFSGSKECMEIILRFGEEHGYSRQLHINFMNNGKATPLHLAVQNGDLEMIKMCLDNGAQIDPVEKGRCTAIHFAATQGATEIVKLMISSYSGSVDIVNTTDGCHETMLHRASLFDHHELADYLISVGADINKIDSEGRSPLILATASASWNIVNLLLSKGAQVDIKDNFGRNFLHLTVQQPYGLKNLRPEFMQMQQIKELVMDEDNDGCTPLHYACRQGGPGSVNNLLGFNVSIHSKSKDKKSPLHFAASYGRINTCQRLLQDISDTRLLNEGDLHGMTPLHLAAKNGHDKVVQLLLKKGALFLSDHNGWTALHHASMGGYTQTMKVILDTNLKCTDRLDEDGNTALHFAAREGHAKAVALLLSHNADIVLNKQQASFLHLALHNKRKEVVLTIIRSKRWDECLKIFSHNSPGNKCPITEMIEYLPECMKVLLDFCMLHSTEDKSCRDYYIEYNFKYLQCPLEFTKKTPTQDVIYEPLTALNAMVQNNRIELLNHPVCKEYLLMKWLAYGFRAHMMNLGSYCLGLIPMTILVVNIKPGMAFNSTGIINETSDHSEILDTTNSYLIKTCMILVFLSSIFGYCKEAGQIFQQKRNYFMDISNVLEWIIYTTGIIFVLPLFVEIPAHLQWQCGAIAVYFYWMNFLLYLQRFENCGIFIVMLEVILKTLLRSTVVFIFLLLAFGLSFYILLNLQDPFSSPLLSIIQTFSMMLGDINYRESFLEPYLRNELAHPVLSFAQLVSFTIFVPIVLMNLLIGLAVGDIAEVQKHASLKRIAMQVELHTSLEKKLPLWFLRKVDQKSTIVYPNKPRSGGMLFHIFCFLFCTGEIRQEIPNADKSLEMEILKQKYRLKDLTFLLEKQHELIKLIIQKMEIISET
did not affect Ca^2+/CaM binding	–	hTRPA1^Δ1–61 (protein) MDTFFLHYAAAEGQIELMEKITRDSSLEVLHEMDDYGNTPLHCAVEKNQIESVKFLLSRGANPNLRNFNMMAPLHIAVQGMNNEVMKVLLEHRTIDVNLEGENGNTAVIIACTTNNSEALQILLKKGAKPCKSNKWGCFPIHQAAFSGSKECMEIILRFGEEHGYSRQLHINFMNNGKATPLHLAVQNGDLEMIKMCLDNGAQIDPVEKGRCTAIHFAATQGATEIVKLMISSYSGSVDIVNTTDGCHETMLHRASLFDHHELADYLISVGADINKIDSEGRSPLILATASASWNIVNLLLSKGAQVDIKDNFGRNFLHLTVQQPYGLKNLRPEFMQMQQIKELVMDEDNDGCTPLHYACRQGGPGSVNNLLGFNVSIHSKSKDKKSPLHFAASYGRINTCQRLLQDISDTRLLNEGDLHGMTPLHLAAKNGHDKVVQLLLKKGALFLSDHNGWTALHHASMGGYTQTMKVILDTNLKCTDRLDEDGNTALHFAAREGHAKAVALLLSHNADIVLNKQQASFLHLALHNKRKEVVLTIIRSKRWDECLKIFSHNSPGNKCPITEMIEYLPECMKVLLDFCMLHSTEDKSCRDYYIEYNFKYLQCPLEFTKKTPTQDVIYEPLTALNAMVQNNRIELLNHPVCKEYLLMKWLAYGFRAHMMNLGSYCLGLIPMTILVVNIKPGMAFNSTGIINETSDHSEILDTTNSYLIKTCMILVFLSSIFGYCKEAGQIFQQKRNYFMDISNVLEWIIYTTGIIFVLPLFVEIPAHLQWQCGAIAVYFYWMNFLLYLQRFENCGIFIVMLEVILKTLLRSTVVFIFLLLAFGLSFYILLNLQDPFSSPLLSIIQTFSMMLGDINYRESFLEPYLRNELAHPVLSFAQLVSFTIFVPIVLMNLLIGLAVGDIAEVQKHASLKRIAMQVELHTSLEKKLPLWFLRKVDQKSTIVYPNKPRSGGMLFHIFCFLFCTGEIRQEIPNADKSLEMEILKQKYRLKDLTFLLEKQHELIKLIIQKMEIISETEDDDSHCSFQDRFKKEQMEQRNSRWNTVLRAVKAKTHHLEP
ablated Ca^2+/CaM binding	–	hTRPA1^Δ1079–1119 (protein) MKRSLRKMWRPGEKKEPQGVVYEDVPDDTEDFKESLKVVFEGSAYGLQNFNKQKKLKRCDDMDTFFLHYAAAEGQIELMEKITRDSSLEVLHEMDDYGNTPLHCAVEKNQIESVKFLLSRGANPNLRNFNMMAPLHIAVQGMNNEVMKVLLEHRTIDVNLEGENGNTAVIIACTTNNSEALQILLKKGAKPCKSNKWGCFPIHQAAFSGSKECMEIILRFGEEHGYSRQLHINFMNNGKATPLHLAVQNGDLEMIKMCLDNGAQIDPVEKGRCTAIHFAATQGATEIVKLMISSYSGSVDIVNTTDGCHETMLHRASLFDHHELADYLISVGADINKIDSEGRSPLILATASASWNIVNLLLSKGAQVDIKDNFGRNFLHLTVQQPYGLKNLRPEFMQMQQIKELVMDEDNDGCTPLHYACRQGGPGSVNNLLGFNVSIHSKSKDKKSPLHFAASYGRINTCQRLLQDISDTRLLNEGDLHGMTPLHLAAKNGHDKVVQLLLKKGALFLSDHNGWTALHHASMGGYTQTMKVILDTNLKCTDRLDEDGNTALHFAAREGHAKAVALLLSHNADIVLNKQQASFLHLALHNKRKEVVLTIIRSKRWDECLKIFSHNSPGNKCPITEMIEYLPECMKVLLDFCMLHSTEDKSCRDYYIEYNFKYLQCPLEFTKKTPTQDVIYEPLTALNAMVQNNRIELLNHPVCKEYLLMKWLAYGFRAHMMNLGSYCLGLIPMTILVVNIKPGMAFNSTGIINETSDHSEILDTTNSYLIKTCMILVFLSSIFGYCKEAGQIFQQKRNYFMDISNVLEWIIYTTGIIFVLPLFVEIPAHLQWQCGAIAVYFYWMNFLLYLQRFENCGIFIVMLEVILKTLLRSTVVFIFLLLAFGLSFYILLNLQDPFSSPLLSIIQTFSMMLGDINYRESFLEPYLRNELAHPVLSFAQLVSFTIFVPIVLMNLLIGLAVGDIAEVQKHASLKRIAMQVELHTSLEKKLPLWFLRKVDQKSTIVYPNKPRSGGMLFHIFCFLFCTGEIRQEIPNADKSLEMEILKQKYRLKDLTFLLEKQHELIKLIIQKMEIISET
–	CaM binding at basal Ca2+ concentration (basal Ca2+, n=3 independent experiments): partial reduction in binding	L1107A (protein, UniProt O75762 1-1119, looked up, variant L1107A) Transient receptor potential …: MKRSLRKMWRPGEKKEPQGVVYEDVPDDTEDFKESLKVVFEGSAYGLQNFNKQKKLKRCDDMDTFFLHYAAAEGQIELMEKITRDSSLEVLHEMDDYGNTPLHCAVEKNQIESVKFLLSRGANPNLRNFNMMAPLHIAVQGMNNEVMKVLLEHRTIDVNLEGENGNTAVIIACTTNNSEALQILLKKGAKPCKSNKWGCFPIHQAAFSGSKECMEIILRFGEEHGYSRQLHINFMNNGKATPLHLAVQNGDLEMIKMCLDNGAQIDPVEKGRCTAIHFAATQGATEIVKLMISSYSGSVDIVNTTDGCHETMLHRASLFDHHELADYLISVGADINKIDSEGRSPLILATASASWNIVNLLLSKGAQVDIKDNFGRNFLHLTVQQPYGLKNLRPEFMQMQQIKELVMDEDNDGCTPLHYACRQGGPGSVNNLLGFNVSIHSKSKDKKSPLHFAASYGRINTCQRLLQDISDTRLLNEGDLHGMTPLHLAAKNGHDKVVQLLLKKGALFLSDHNGWTALHHASMGGYTQTMKVILDTNLKCTDRLDEDGNTALHFAAREGHAKAVALLLSHNADIVLNKQQASFLHLALHNKRKEVVLTIIRSKRWDECLKIFSHNSPGNKCPITEMIEYLPECMKVLLDFCMLHSTEDKSCRDYYIEYNFKYLQCPLEFTKKTPTQDVIYEPLTALNAMVQNNRIELLNHPVCKEYLLMKWLAYGFRAHMMNLGSYCLGLIPMTILVVNIKPGMAFNSTGIINETSDHSEILDTTNSYLIKTCMILVFLSSIFGYCKEAGQIFQQKRNYFMDISNVLEWIIYTTGIIFVLPLFVEIPAHLQWQCGAIAVYFYWMNFLLYLQRFENCGIFIVMLEVILKTLLRSTVVFIFLLLAFGLSFYILLNLQDPFSSPLLSIIQTFSMMLGDINYRESFLEPYLRNELAHPVLSFAQLVSFTIFVPIVLMNLLIGLAVGDIAEVQKHASLKRIAMQVELHTSLEKKLPLWFLRKVDQKSTIVYPNKPRSGGMLFHIFCFLFCTGEIRQEIPNADKSLEMEILKQKYRLKDLTFLLEKQHELIKLIIQKMEIISETEDDDSHCSFQDRFKKEQMEQRNSRWNTVARAVKAKTHHLEP
